# Experimental data reported in the array DNA melting data of Ke et al. (doi:10.1101/2024.01.08.574731).
# Legend:
# [1] = melting temperature; fluorescence melt of hairpins on a sequencing array, two-state fit, raised by 9.35 °C to match UV melts; details: sodium 0.088 M
# Method in brief: (§1)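 Hairpins were imaged by Cy3 fluorescence on a sequenced MiSeq flow cell with annealed Cy3 and quencher oligos, in 50 mM Na-HEPES pH 8.0, 25 mM NaCl, in 2.5 °C steps up to 60 °C. Bootstrapped two-state fits of normalised signals gave melting temperature and folding enthalpy. Four replicates were combined by inverse variance, and fitted temperatures were raised by 9.35 °C to match UV melts.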
# [2] = folding enthalpy; higher = less favourable; fluorescence melt of hairpins on a sequencing array, two-state fit; details: sodium 0.088 M
# Method in brief: as §1
Sequence,Tm [1] [°C],folding enthalpy [2] [kcal/mol]
GTAGTCCGAAAGGAATAC (((.(((....))).))),49.7,-37.6
GTAGTCGAAAGACACTAC ((((((....)))..))),39.6,-19.7
GTAGTCGAAAGACAGTAC ((((((....)))..))),27.2,-12.5
GTAGTCGAAAGACCTAC ((((((....))).))),36.8,-18.9
GTAGTCGAAAGACGATAC ((((((....)))..))),35.6,-13
GTAGTCGAAAGACTTAC ((((((....))).))),39.9,-13.2
GTAGTCGAAAGACTTTAC ((((((....)))..))),29.5,-13.7
GTAGTGCGAAAGCAATAC (((.(((....))).))),53.9,-28
GTAGTGGGAAACCACTAC (((((((....))))))),63.4,-30.3
GTAGTGGGAAACTGCTAC ((((..(....)..)))),36.8,-23.4
GTAGTTCCGAAAGGATAC (((..(((....)))))),27.7,-11.6
GTATAACGAAAGTTGTAC (((.(((....))).))),45.5,-28.4
GTATAACGAAAGTTTAC (((.(((....)))))),30.4,-16.8
GTATACGAAAGTAGCTAC ((((((....)))..))),24.4,-8.67
GTATACGAAAGTATAC ((((((....)))))),54.2,-28.4
GTATACGGAAACGTATGC (.(((((....))))).),46.4,-24.5
GTATAGCCGAAAGGCTAC (((..(((....)))))),36.4,-7.94
GTATAGCGAAAGCTTAC (((.(((....)))))),39.2,-12.8
GTATAGCGAAAGCTTTAC (((.(((....))).))),40.9,-22
GTATAGGGAAACCTGTAC (((.(((....))).))),39.2,-30.3
GTATAGTCGAAAGACTAC (((..(((....)))))),32.6,-11.9
GTATATCGAAAGATCTAC (((.(((....))).))),31.8,-19.5
GTATCCACGAAAGTGTAC (((..(((....)))))),21.2,-10.6

Sequence,Tm [1] [°C],folding enthalpy [2] [kcal/mol]
GTATCCGAAAGGACGTAC ((((((....)))..))),25.9,-9.37
GTATCCGAAAGGACTAC ((((((....))).))),35.9,-14.3
GTATCCGAAAGGAGGTAC ((((((....)))..))),28.5,-10.3
GTATCCGAAAGGATATAC ((((((....)))..))),44.8,-13.8
GTATCCGAAAGGATTTAC ((((((....)))..))),30.6,-12
GTATCCGGAAACAGATAC (((((.(....).))))),31.7,-23.4
GTATCCGGAAACGGACAC ((.((((....)))).)),39,-19.8
GTATCGCCGAAAGGCTAC (((..(((....)))))),32.9,-6.58
GTATCGGGAAACTGATGC (.(((.(....).))).),33.1,-29.6
GTATCTCGAAAGAGCTAC (((.(((....))).))),36,-21.8
GTATCTGGAAACAGACAC ((.((((....)))).)),30.7,-26.2
GTATCTGGAAACAGATAC (((((((....))))))),56.1,-39.5
GTATCTGGAAACGGATAC (((((.(....).))))),44.8,-38
GTATGAGGAAACCCATAC (((((.(....).))))),35.3,-30.3
GTATGCCGAAAGGCGTAC (((.(((....))).))),63.4,-26.2
GTATGCGAAAGCAGATAC ((((((....)))..))),36.7,-12.9
GTATGCGAAAGCATTTAC ((((((....)))..))),30.6,-8.67
GTATGCGCGAAAGCGTAC (((..(((....)))))),31.3,-9.22
GTATGGGGAAACCCATGC (.(((((....))))).),49,-20.9
GTATGTACGAAAGTATAC (((..(((....)))))),31,-11.4
GTATGTCGAAAGACTAC (((.(((....)))))),41.3,-19.2
GTATGTGGAAACACATGC (.(((((....))))).),47.9,-24.3
GTATGTGGAAACATATGC (.((.((....)).)).),37.5,-24.1

Sequence,Tm [1] [°C],folding enthalpy [2] [kcal/mol]
GTATGTGGAAACATGTAC (((..((....))..))),30.9,-16.4
GTATGTGGAAACGCATAC (((((.(....).))))),46.9,-29.7
GTATTAGCGAAAGCTTAC (((..(((....)))))),25.5,-12.8
GTATTCGAAAGAATTTAC ((((((....)))..))),27.5,-12.2
GTATTCGGAAACAAATAC (((((.(....).))))),22.5,-10.3
GTATTGACGAAAGTCTAC (((..(((....)))))),25.1,-8.47
GTATTGCGAAAGCATTAC (((.(((....))).))),44.9,-23.7
GTATTGGGAAACTAATAC (((((.(....).))))),34.8,-22.2
GTATTTCCGAAAGGATAC (((..(((....)))))),26,-11.8
GTATTTCGAAAGAAGTAC (((.(((....))).))),40.4,-34.3
GTCAAACGAAAGTTGGAC (((.(((....))).))),49.9,-24.8
GTCAACACGAAAGTGGAC (((..(((....)))))),38.6,-19.3
GTCAACCGAAAGGTCGAC (((.(((....))).))),50.9,-35.1
GTCAACGAAAGTTATGAC ((((((....)))..))),33.1,-20.5
GTCAACGAAAGTTCAGAC ((((((....)))..))),28.3,-11.4
GTCAACGAAAGTTGAC ((((((....)))))),68.9,-37.4
GTCAACGAAAGTTTGGAC ((((((....)))..))),27.8,-13.8
GTCAACGGAAACGTTGAC (((((((....))))))),69,-45.2
GTCAATACGAAAGTAGAC (((..(((....)))))),27.3,-12
GTCAATGGAAACATTGAC (((((((....))))))),58.9,-39.8
GTCACAACGAAAGTTGAC (((..(((....)))))),33.2,-11.7
GTCACACGAAAGTGAGAC (((.(((....))).))),55.1,-31.9
GTCACAGGAAACTGTGAC (((((((....))))))),66.8,-42.3

Sequence,Tm [1] [°C],folding enthalpy [2] [kcal/mol]
GTCACCCCGAAAGGGGAC (((..(((....)))))),41.4,-10.1
GTCACCCGAAAGGGGAC (((.(((....)))))),55,-20.1
GTCACCGAAAGGTAAGAC ((((((....)))..))),39,-19.6
GTCACCGAAAGGTCGAC ((((((....))).))),48.1,-20.1
GTCACCGAAAGGTCGGAC ((((((....)))..))),34.3,-16
GTCACCGGAAACGGTAAC ((.((((....)))).)),38.4,-16.6
GTCACCTCGAAAGAGGAC (((..(((....)))))),26.9,-9.82
GTCACGGCGAAAGCCGAC (((..(((....)))))),27.9,-6.5
GTCACTCGAAAGAGCGAC (((.(((....))).))),51.5,-43.5
GTCACTCGAAAGAGGGAC (((.(((....))).))),60.9,-50.4
GTCACTGGAAACAGTGGC (.(((((....))))).),53.7,-40.8
GTCACTGGAAACGGTGAC (((((.(....).))))),52.7,-47.5
GTCAGACCGAAAGGTGAC (((..(((....)))))),44.4,-21.4
GTCAGAGCGAAAGCTGAC (((..(((....)))))),49.3,-26.4
GTCAGATCGAAAGATGAC (((..(((....)))))),38.1,-22.2
GTCAGCGAAAGCTGGGAC ((((((....)))..))),40.2,-9.13
GTCAGCGAAAGCTTAGAC ((((((....)))..))),40,-15.3
GTCAGCGAAAGCTTCGAC ((((((....)))..))),32.3,-12
GTCAGCGGAAACGCCGAC (((.(((....))).))),49.2,-26.9
GTCAGCGGAAACGTTGGC (.((.((....)).)).),42.2,-26
GTCAGGACGAAAGTCGAC (((..(((....)))))),41.3,-18.7
GTCAGGGAAACCTGAC ((((((....)))))),61.6,-32.5
